From ChEMBL document CHEMBL1250477, “Reverse engineering truncations of an antimicrobial peptide dimer to identify the origins of potency and broad spectrum of action” (J Med Chem, 2010)
Converted amounts (≈) assume the structure as drawn. The source made the active and inactive calls. The calls are words filed in the database; no cut-off is given here.

Assays:
Escherichia coli [1] = test: Induction of morphological changes in Escherichia coli ML35p assessed as thin filamentous phenotype at MIC concentration after 18 hrs using propidium iodide/Syto9 staining by microscopic analysis; type: functional, organism-based
Method in brief: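 Incubated overnight (18 h) with peptide at its MIC, 37 °C, 200 rpm. Stained 15 min with PI (2.7 μM) and Syto 9 (6 μM), smeared, heat-fixed and imaged under Syto and PI filters. Untreated cells as control.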

Staphylococcus aureus [2] = test: Antibacterial activity against vancomycin/methicillin-resistant Staphylococcus aureus ATCC 700699 after 18 hrs; type: functional; conditions: ATCC 700699, 18 h
Method in brief: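 Modified broth microdilution for cationic peptides. Overnight cells were diluted in Mueller Hinton broth to 10⁵ CFU/mL, and peptide was added from a 10× stock in 0.2% BSA/0.01% acetic acid. MIC = lowest concentration inhibiting measurable growth. Triplicates, repeated at least twice.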

Escherichia coli [3] = test: Antibacterial activity against Escherichia coli ML35p after 18 hrs; type: functional
Method in brief: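 Broth microdilution, modified MIC method for cationic peptides. Overnight culture diluted in Mueller Hinton broth to 10⁵ CFU/mL; peptide added from 10× stock in 0.2% BSA/0.01% acetic acid. MIC = lowest concentration inhibiting measurable growth. Triplicates, repeated at least twice.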

Escherichia coli [4] = test: Drug uptake in Escherichia coli ML35p outer membrane assessed as increase in fluorescence of N-phenylnaphthylamine at 10 uM measured for 10 mins; type: ADME, organism-based; conditions: in vivo
Method in brief: (§1)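 NPN uptake: mid-log cells washed and resuspended in 5 mM glucose/5 mM HEPES pH 7.2. Peptide added to 10 μM final, with 10 μM NPN. Fluorescence (ex 350 nm, em 420 nm) monitored for 10 min.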

Escherichia coli [5] = test: Drug uptake in Escherichia coli ML35p inner membrane assessed as increase in fluorescence of propidium iodide at 10 uM measured for 10 mins; type: ADME, organism-based; conditions: in vivo
Method in brief: (§2)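 PI uptake: mid-log cells washed and resuspended in 5 mM glucose/5 mM HEPES pH 7.2. Peptide added to 10 μM final, with 2.7 μM propidium iodide. Fluorescence (ex 535 nm, em 617 nm) followed for 10 min; lag before rise read from trace.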

Escherichia coli [6] = test: Ratio of MBC to MIC for Escherichia coli ML35p; type: functional
Method in brief: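 MBC per CLSI: 100 μL from each clear MIC well plated on MH agar in triplicate, 18 h incubation; MBC = lowest concentration preventing growth of 99.9% of bacteria. Ratio taken as MBC/MIC. Two independent experiments in triplicate.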

Escherichia coli [7] = test: Antibacterial activity against Escherichia coli ML35p assessed as reduction of colony forming units at 4 times MIC concentration after 20 mins; type: functional; parameters: scale not given: the % may be the effect or the level left
Method in brief: (§3)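 Time-kill: overnight culture diluted in MH broth to 10⁵ CFU/mL. 1 mL exposed to peptide at 4× MIC, or water as control, at 37 °C, 200 rpm. At time points, aliquots diluted and plated on MH agar. Colonies counted after 20 h at 37 °C. Time to ~95% kill estimated.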

Escherichia coli [8] = test: Antibacterial activity against Escherichia coli ML35p assessed as reduction of colony forming units at 4 times MIC concentration after 5 mins; type: functional; parameters: scale not given: the % may be the effect or the level left; method in brief: as §3
Escherichia coli [9] = test: Antibacterial activity against Escherichia coli ML35p assessed as reduction of colony forming units at 4 times MIC concentration after 40 mins; type: functional; parameters: scale not given: the % may be the effect or the level left; method in brief: as §3
Staphylococcus aureus [10] = test: Ratio of MBC to MIC for vancomycin/methicillin-resistant Staphylococcus aureus ATCC 700699; type: functional
Method in brief: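 For MBC, 100 μL from each clear well was plated on MH agar in triplicate and incubated for 18 h. MBC = lowest concentration preventing growth of 99.9% of bacteria. The ratio is MBC divided by MIC. Two independent experiments.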

Escherichia coli [11] = test: Drug uptake in Escherichia coli ML35p outer membrane assessed as time required to permeabilize to outer membrane at 10 uM; type: ADME, organism-based; conditions: in vivo; method in brief: as §1
Escherichia coli [12] = test: Drug uptake in Escherichia coli ML35p inner membrane assessed as lag time at 10 uM; type: ADME, organism-based; conditions: in vivo; method in brief: as §2
Escherichia coli [13] = test: Drug uptake in Escherichia coli ML35p inner membrane assessed as time required to permeabilize to inner membrane at 10 uM; type: ADME, organism-based; conditions: in vivo; method in brief: as §2

CC(=O)NCC(=O)N/C(=C/c1ccccc1)C(=O)N[C@@H](CCCNC(=N)N)C(=O)N[C@H](CCCCN)C(=O)N/C(=C/c1ccccc1)C(=O)N[C@@H](Cc1c[nH]cn1)C(=O)N[C@H](CCCCN)C(=O)N/C(=C\c1ccccc1)C(=O)N[C@@H](Cc1c[nH]c2ccccc12)C(=O)N[C@@H](C)C(=O)NCCCC[C@@H](NC(=O)[C@H](C)NC(=O)[C@H](Cc1c[nH]c2ccccc12)NC(=O)/C(=C\c1ccccc1)NC(=O)[C@@H](CCCCN)NC(=O)[C@H](Cc1c[nH]cn1)NC(=O)/C(=C\c1ccccc1)NC(=O)[C@@H](CCCCN)NC(=O)[C@@H](CCCNC(=N)N)NC(=O)/C(=C\c1ccccc1)NC(=O)CNC(C)=O)C(N)=O
Activity (Escherichia coli [1]): Active

CC(=O)NCC(=O)N[C@@H](Cc1c[nH]cn1)C(=O)N[C@H](CCCCN)C(=O)N/C(=C\c1ccccc1)C(=O)N[C@@H](Cc1c[nH]c2ccccc12)C(=O)N[C@@H](C)C(=O)NCCCC[C@@H](NC(=O)[C@H](C)NC(=O)[C@H](Cc1c[nH]c2ccccc12)NC(=O)/C(=C\c1ccccc1)NC(=O)[C@@H](CCCCN)NC(=O)[C@H](Cc1c[nH]cn1)NC(=O)CNC(C)=O)C(N)=O
MIC (Staphylococcus aureus [2]): > 100 µM | MIC (Escherichia coli [3]): > 100 µM

CC(=O)NCC(=O)N[C@@H](CCCCN)C(=O)N/C(=C/c1ccccc1)C(=O)N[C@@H](Cc1c[nH]cn1)C(=O)N[C@@H](CCCCN)C(=O)N/C(=C\c1ccccc1)C(=O)N[C@@H](Cc1c[nH]c2ccccc12)C(=O)N[C@@H](C)C(=O)NCCCC[C@H](NC(=O)[C@H](C)NC(=O)[C@H](Cc1c[nH]c2ccccc12)NC(=O)/C(=C\c1ccccc1)NC(=O)[C@H](CCCCN)NC(=O)[C@H](Cc1c[nH]cn1)NC(=O)/C(=C\c1ccccc1)NC(=O)[C@H](CCCCN)NC(=O)CNC(C)=O)C(N)=O [listing 1 of 2 here]
Drug uptake (Escherichia coli [4]): Active | Drug uptake (Escherichia coli [5]): Not Active

CC(=O)NCC(=O)N[C@@H](CCCNC(=N)N)C(=O)N[C@@H](CCCCN)C(=O)N/C(=C/c1ccccc1)C(=O)N[C@@H](Cc1c[nH]cn1)C(=O)N[C@@H](CCCCN)C(=O)N/C(=C\c1ccccc1)C(=O)N[C@@H](Cc1c[nH]c2ccccc12)C(=O)N[C@@H](C)C(=O)NCCCC[C@H](NC(=O)[C@H](C)NC(=O)[C@H](Cc1c[nH]c2ccccc12)NC(=O)/C(=C\c1ccccc1)NC(=O)[C@H](CCCCN)NC(=O)[C@H](Cc1c[nH]cn1)NC(=O)/C(=C\c1ccccc1)NC(=O)[C@H](CCCCN)NC(=O)[C@H](CCCNC(=N)N)NC(=O)CNC(C)=O)C(N)=O [listing 1 of 2 here]
Ratio (Escherichia coli [6]): 2 | MIC (Staphylococcus aureus [2]): > 100 µM | MBC (Escherichia coli [3]): 10 µM (≈ 25.4 µg/mL) | MIC (Escherichia coli [3]): 5 µM (≈ 12.7 µg/mL) | Activity (Escherichia coli [7]): 95% | Activity (Escherichia coli [8]): 50%

CC(=O)NCC(=O)N[C@@H](CCCNC(=N)N)C(=O)N[C@@H](CCCCN)C(=O)N/C(=C/c1ccccc1)C(=O)N[C@@H](Cc1c[nH]cn1)C(=O)N[C@@H](CCCCN)C(=O)N/C(=C\c1ccccc1)C(=O)N[C@@H](Cc1c[nH]c2ccccc12)C(=O)N[C@@H](C)C(=O)NCCCC[C@H](NC(=O)[C@H](C)NC(=O)[C@H](Cc1c[nH]c2ccccc12)NC(=O)/C(=C\c1ccccc1)NC(=O)[C@H](CCCCN)NC(=O)[C@H](Cc1c[nH]cn1)NC(=O)/C(=C\c1ccccc1)NC(=O)[C@H](CCCCN)NC(=O)[C@H](CCCNC(=N)N)NC(=O)CNC(C)=O)C(N)=O [listing 2 of 2 here]
Drug uptake (Escherichia coli [4]): Active | Drug uptake (Escherichia coli [5]): Not Active

CC(=O)NCC(=O)N[C@@H](CCCCN)C(=O)N/C(=C/c1ccccc1)C(=O)N[C@@H](Cc1c[nH]cn1)C(=O)N[C@@H](CCCCN)C(=O)N/C(=C\c1ccccc1)C(=O)N[C@@H](Cc1c[nH]c2ccccc12)C(=O)N[C@@H](C)C(=O)NCCCC[C@H](NC(=O)[C@H](C)NC(=O)[C@H](Cc1c[nH]c2ccccc12)NC(=O)/C(=C\c1ccccc1)NC(=O)[C@H](CCCCN)NC(=O)[C@H](Cc1c[nH]cn1)NC(=O)/C(=C\c1ccccc1)NC(=O)[C@H](CCCCN)NC(=O)CNC(C)=O)C(N)=O [listing 2 of 2 here]
Ratio (Escherichia coli [6]): 1.5 | MIC (Staphylococcus aureus [2]): > 100 µM | MBC (Escherichia coli [3]): 15 µM (≈ 33.4 µg/mL) | MIC (Escherichia coli [3]): 10 µM (≈ 22.3 µg/mL) | Activity (Escherichia coli [9]): 95% | Activity (Escherichia coli [8]): 50%

CC(=O)NCC(=O)N/C(=C/c1ccccc1)C(=O)N[C@@H](CCCNC(=N)N)C(=O)N[C@@H](CCCCN)C(=O)N/C(=C/c1ccccc1)C(=O)N[C@@H](Cc1c[nH]cn1)C(=O)N[C@@H](CCCCN)C(=O)N/C(=C\c1ccccc1)C(=O)N[C@@H](Cc1c[nH]c2ccccc12)C(=O)N[C@@H](C)C(=O)NCCCC[C@H](NC(=O)[C@H](C)NC(=O)[C@H](Cc1c[nH]c2ccccc12)NC(=O)/C(=C\c1ccccc1)NC(=O)[C@H](CCCCN)NC(=O)[C@H](Cc1c[nH]cn1)NC(=O)/C(=C\c1ccccc1)NC(=O)[C@H](CCCCN)NC(=O)[C@H](CCCNC(=N)N)NC(=O)/C(=C\c1ccccc1)NC(=O)CNC(C)=O)C(N)=O [listing 1 of 2 here]
Ratio (Escherichia coli [6]): 2 | MBC (Staphylococcus aureus [2]): 7.5 µM (≈ 21.2 µg/mL) | MIC (Staphylococcus aureus [2]): 5 µM (≈ 14.1 µg/mL) | MBC (Escherichia coli [3]): 5 µM (≈ 14.1 µg/mL) | MIC (Escherichia coli [3]): 2.5 µM (≈ 7.07 µg/mL) | Activity (Escherichia coli [8]): 96% | Ratio (Staphylococcus aureus [10]): 1.5

CC(=O)NCC(=O)N[C@@H](CCCNC(=N)N)C(=O)N[C@H](CCCCN)C(=O)N/C(=C/c1ccccc1)C(=O)N[C@@H](Cc1c[nH]cn1)C(=O)N[C@H](CCCCN)C(=O)N/C(=C\c1ccccc1)C(=O)N[C@@H](Cc1c[nH]c2ccccc12)C(=O)N[C@@H](C)C(=O)NCCCC[C@@H](NC(=O)[C@H](C)NC(=O)[C@H](Cc1c[nH]c2ccccc12)NC(=O)/C(=C\c1ccccc1)NC(=O)[C@@H](CCCCN)NC(=O)[C@H](Cc1c[nH]cn1)NC(=O)/C(=C\c1ccccc1)NC(=O)[C@@H](CCCCN)NC(=O)[C@@H](CCCNC(=N)N)NC(=O)CNC(C)=O)C(N)=O
Activity (Escherichia coli [1]): Active

CC(=O)NCC(=O)N[C@H](CCCCN)C(=O)N/C(=C\c1ccccc1)C(=O)N[C@@H](Cc1c[nH]c2ccccc12)C(=O)N[C@@H](C)C(=O)NCCCC[C@@H](NC(=O)[C@H](C)NC(=O)[C@H](Cc1c[nH]c2ccccc12)NC(=O)/C(=C\c1ccccc1)NC(=O)[C@@H](CCCCN)NC(=O)CNC(C)=O)C(N)=O [PEPTIDE A]
MIC (Staphylococcus aureus [2]): > 100 µM | MIC (Escherichia coli [3]): > 100 µM

CC(=O)NCC(=O)N[C@H](CCCCN)C(=O)N/C(=C/c1ccccc1)C(=O)N[C@@H](Cc1c[nH]cn1)C(=O)N[C@H](CCCCN)C(=O)N/C(=C\c1ccccc1)C(=O)N[C@@H](Cc1c[nH]c2ccccc12)C(=O)N[C@@H](C)C(=O)NCCCC[C@@H](NC(=O)[C@H](C)NC(=O)[C@H](Cc1c[nH]c2ccccc12)NC(=O)/C(=C\c1ccccc1)NC(=O)[C@@H](CCCCN)NC(=O)[C@H](Cc1c[nH]cn1)NC(=O)/C(=C\c1ccccc1)NC(=O)[C@@H](CCCCN)NC(=O)CNC(C)=O)C(N)=O
Activity (Escherichia coli [1]): Active

CC(=O)NCC(=O)N/C(=C/c1ccccc1)C(=O)N[C@@H](CCCNC(=N)N)C(=O)N[C@@H](CCCCN)C(=O)N/C(=C/c1ccccc1)C(=O)N[C@@H](Cc1c[nH]cn1)C(=O)N[C@@H](CCCCN)C(=O)N/C(=C\c1ccccc1)C(=O)N[C@@H](Cc1c[nH]c2ccccc12)C(=O)N[C@@H](C)C(=O)NCCCC[C@H](NC(=O)[C@H](C)NC(=O)[C@H](Cc1c[nH]c2ccccc12)NC(=O)/C(=C\c1ccccc1)NC(=O)[C@H](CCCCN)NC(=O)[C@H](Cc1c[nH]cn1)NC(=O)/C(=C\c1ccccc1)NC(=O)[C@H](CCCCN)NC(=O)[C@H](CCCNC(=N)N)NC(=O)/C(=C\c1ccccc1)NC(=O)CNC(C)=O)C(N)=O [listing 2 of 2 here]
Time (Escherichia coli [11]): 150 s | Drug uptake (Escherichia coli [4]): Active | Drug uptake (Escherichia coli [5]): Active | Time (Escherichia coli [12]): 2.5 min | Time (Escherichia coli [13]): 230 s
